The values below come from ChEMBL document CHEMBL3351873, “Synthesis, biological evaluation and molecular docking of novel chalcone-coumarin hybrids as anticancer and antimalarial agents” (Eur J Med Chem, 2014).

Active and inactive are the calls of the source. The calls are words filed in the database; no cut-off is given here.

The nature of data set [1]: (§1) Cytotoxicity against human MOLT3 cells assessed as reduction in cell viability after 48 hrs by XTT assay. The data set is classed as functional, cell-based. Conditions: MOLT-3, 48 h. The method in brief: (§2)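 Suspension cells plated at 10,000–20,000 cells/well and pre-incubated 24 h at 37 °C, 5% CO₂. Serial compound dilutions were added in an equal volume of medium, with etoposide and/or doxorubicin as positive controls and DMSO as negative control, then incubated 48 h more. Viable cells were read by XTT. IC50 is taken as 50% growth inhibition versus the DMSO control.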
On the technique in general: Tetrazolium dyes change colour on reduction, which living cells bring about.

Another data set relates to Vero. As to the kind of experiment: Cytotoxicity against african green monkey Vero cells assessed as reduction in cell viability after 4 days by green fluorescent protein detection method. The data set is classed as cell-based. As to conditions: chlorocebus sabaeus, 96 h. The method in brief:
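GFP-expressing Vero cells (stably transfected with pEGFP-N1) seeded at 3.3 × 10⁴ cells/mL onto compounds prediluted in 0.5% DMSO; 4 days at 37 °C, 5% CO₂. Fluorescence read at ex 485/em 535 nm, day-0 background subtracted. IC50 from dose-response curves over 6 concentrations (3-fold serial dilutions). Ellipticine positive control, 0.5% DMSO negative control.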

Data set [2] has as its system HepG2. As to the kind of experiment: Cytotoxicity against human HepG2 cells assessed as reduction in cell viability after 48 hrs by MTT assay. The data set is classed as functional, cell-based. As to conditions: for IC50: HepG2, 48 h. Put shortly: (§3)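 Adherent cells plated at 10,000–20,000 cells/well and allowed 24 h at 37 °C (5% CO₂) before an equal volume of medium with serially diluted compound was added. Etoposide and/or doxorubicin were positive controls and DMSO the negative control. After a further 48 h, surviving cells were measured by MTT. IC50 is the concentration giving 50% growth inhibition relative to the DMSO control.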

For a further data set, the system named is HuCC-A1. As to the kind of experiment: (§4) Cytotoxicity against human HuCCa1 cells assessed as reduction in cell viability after 48 hrs by MTT assay. The format is functional, cell-based. The method in brief: as §3
A further data set relates to Plasmodium falciparum. In words: Antimalarial activity against multidrug-resistant Plasmodium falciparum K1 after 24 hrs by [3H]hypoxanthine incorporation assay. The data set is classed as functional, organism-based. Put shortly:
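P. falciparum K1 kept in RPMI 1640 with 20 mM HEPES, NaHCO₃, 10% human serum and 3% erythrocytes at 37 °C under 3% CO₂, passaged daily. Early ring-stage parasites (1% parasitemia, 1.5% erythrocytes) were exposed to compound (0.1% DMSO final) for 24 h. [3H]hypoxanthine was then added for a further 24 h. Incorporation was counted by scintillation and expressed as percent parasite growth.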

In a further data set the test system is A549. As to the kind of experiment: Cytotoxicity against human A549 cells assessed as reduction in cell viability after 48 hrs by MTT assay. The data set is classed as functional, cell-based. As to conditions: for IC50: A549, 48 h. The method in brief: as §3
The subject of a further data set is MOLT-3. The data set is described as §1. The format is functional, cell-based. The method in brief:
as §2

A short description of data set [3]: as §4. The format is functional, cell-based. Conditions: HuCC-A1, 48 h. Put shortly: as §3
Data set [4] deals with HepG2. In words: Ratio of etoposide IC50 to compound IC50 for human HepG2 cells assessed as reduction in cell viability after 48 hrs by MTT assay. The format is functional.
[5] abbreviates: Plasmodium falciparum, K1, read-out: IC50.

As usually defined, the IC50 is the point on the concentration scale where inhibition reaches its midpoint. `COc1cc([C@@H]2c3cc4c(cc3[C@@H](O[C@@H]3O[C@@H]5CO[C@@H](C)O[C@H]5[C@H](O)[C@H]3O)[C@H]3COC(=O)[C@H]23)OCO4)cc(OC)c1O` [ETOPOSIDE]: the IC50 in data set [1] was 0.051 µM.
Regarding `Cc1c2ccncc2c(C)c2c1[nH]c1ccccc12` [ELLIPTECINE], the IC50 with Vero is 1.94 µM.
Turning to `COc1ccc(/C=C/C(=O)c2ccc(-n3cc(COc4ccc5ccc(=O)oc5c4)nn3)cc2)c(OC)c1OC`, the result in the data set on HepG2 [2], with HuCC-A1 and in the data set with A549 was inactive. Moreover, the IC50 in data set [1] was 22.5 µM; with Plasmodium falciparum, “Not Active”. The Activity result in the data set with Vero is on record as “Non-toxic”.
`COc1cccc(/C=C/C(=O)c2ccc(-n3cc(COc4ccc5ccc(=O)oc5c4)nn3)cc2)c1OC`: the IC50 in the data set with HepG2 [2] was 8.18 µM; in data set [3] it was 4.81 µM; in the data set on Plasmodium falciparum, “Not Active”; in the data set with A549, 7.95 µM. Moreover, in the data set on MOLT-3, the result was inactive. Further, the Activity entry in the data set with Vero is recorded as “Non-toxic”.
As for `COc1cccc(/C=C/C(=O)c2cccc(-n3cc(COc4cc(=O)oc5ccccc45)nn3)c2)c1OC`, the IC50 came to 4.26 µM in the data set with HepG2 [2]; 0.53 µM in data set [1]; 2.36 µM in [3]; 4.73 µM with Plasmodium falciparum (setting [5]); 3.91 µM with Vero; 18.1 µM with A549. Also, the “Ratio IC50” value in the data set with HepG2 [4] turned out to be 7.
Regarding `COc1ccc(/C=C/C(=O)c2cccc(-n3cc(COc4ccc5ccc(=O)oc5c4)nn3)c2)c(OC)c1OC`, the result in the data set with HepG2 [2], in the data set with HuCC-A1 and in the data set on A549 was inactive. For the same compound, the values for the 50% inhibitory concentration (IC50) (in data set [1]; in the data set with Plasmodium falciparum (setting [5])) were 3.89 µM and 13 µM, respectively. In addition, the Activity entry in the data set on Vero is “Non-toxic”.
As for `COc1cc(/C=C/C(=O)c2ccc(-n3cc(COc4ccc5ccc(=O)oc5c4)nn3)cc2)cc(OC)c1OC`, the outcome in the data set with HepG2 [2], with HuCC-A1 and in the data set with A549 was inactive. For the same compound, the IC50 in data set [1] is 79.5 µM; in the data set with Plasmodium falciparum it was “Not Active”. For the same compound, in the data set on Vero, the Activity result was “Non-toxic”.
As for `COc1cccc(/C=C/C(=O)c2cccc(-n3cc(COc4ccc5ccc(=O)oc5c4)nn3)c2)c1OC`, the 50% inhibitory concentration (IC50) in the data set with HepG2 [2] turned out to be 15.7 µM; in data set [1] it was 5.16 µM; in [3], 11.1 µM; in the data set with Plasmodium falciparum (setting [5]) it was 6.63 µM; with Vero, 35 µM; in the data set on A549, 31.4 µM.
As for `COc1cccc2c1C(=O)c1c(O)c3c(c(O)c1C2=O)C[C@@](O)(C(=O)CO)C[C@@H]3O[C@H]1C[C@H](N)[C@H](O)[C@H](C)O1` [DOXORUBICIN], the IC50 in data set [3] is 0.83 µM.
For the compound `COc1ccc(/C=C/C(=O)c2ccc(-n3cc(COc4cc(=O)oc5ccccc45)nn3)cc2)c(OC)c1OC`, the IC50 in the data set with HepG2 [2] is 22.9 µM; in [1] it was 12.3 µM; in the data set with Plasmodium falciparum (setting [5]) it was 1.6 µM. The outcome with HuCC-A1 and with A549 was inactive. Also, the Activity entry in the data set with Vero was “Non-toxic”.
Turning to `COc1cc(/C=C/C(=O)c2ccc(-n3cc(COc4cc(=O)oc5ccccc45)nn3)cc2)cc(OC)c1OC`, the result in the data set on HepG2 [2], with HuCC-A1 and in the data set on A549 was inactive. Moreover, the IC50 in [1] was 6.58 µM; in the data set with Plasmodium falciparum, “Not Active”. In the data set with Vero, the Activity result was “Non-toxic”.
Consider `C[C@H]1[C@@H](O)O[C@@H]2O[C@@]3(C)CC[C@H]4[C@H](C)CC[C@@H]1[C@@]24OO3` [ARTENIMOL], for which the IC50 with Plasmodium falciparum (setting [5]) was found to be 0.0011 µM.
With `COc1ccc(/C=C/C(=O)c2cccc(-n3cc(COc4cc(=O)oc5ccccc45)nn3)c2)cc1OC`, the outcome with HepG2 [2] and in the data set with A549 was inactive. For the same compound, the IC50 was 3.91 µM in [1], 38.6 µM in data set [3] and “Not Active” in the data set on Plasmodium falciparum. For the same compound, the Activity result in the data set on Vero was “Non-toxic”.
For `COc1ccc(/C=C/C(=O)c2cccc(-n3cc(COc4cc(=O)oc5ccccc45)nn3)c2)c(OC)c1OC`, the result in the data set on HepG2 [2] and in the data set with A549 was inactive. The IC50 in [1] was found to be 1.13 µM; in [3], 6.13 µM; in the data set with Plasmodium falciparum (setting [5]), 7.47 µM. In the data set with Vero, the Activity result is “Non-toxic”.
For the compound `COc1ccc(/C=C/C(=O)c2cccc(-n3cc(COc4ccc5ccc(=O)oc5c4)nn3)c2)cc1OC`, the outcome with HepG2 [2] and in the data set with A549 was inactive. Further, the IC50 is 3.12 µM in data set [1], 33.4 µM in [3] and “Not Active” in the data set with Plasmodium falciparum. The Activity entry with Vero is recorded as “Non-toxic”.
